Experimental data reported in ChEMBL document CHEMBL2311492, “Small molecule amides as potent ROR-γ selective modulators” (Bioorg Med Chem Lett, 2013).
Values after ≈ are worked out from the molar mass of the structure shown. Active and inactive are the calls of the source. No cut-off for these calls is given here.

Columns and labels:
[1] = Drug level in C57Bl6 mouse brain at 10 mg/kg, ip after 6 hrs; assay type: ADME, organism-based; parameters: dose 10 mg/kg, route intraperitoneal; settings: read-out: Drug uptake
Cytochrome P450 1A2 = target: T1, Cytochrome P450 1A2 (Homo sapiens, UniProt P05177); assay: Inhibition of CYP1A2 (unknown origin) at 10 uM; assay type: ADME
T1 sequence (P05177 whole entry): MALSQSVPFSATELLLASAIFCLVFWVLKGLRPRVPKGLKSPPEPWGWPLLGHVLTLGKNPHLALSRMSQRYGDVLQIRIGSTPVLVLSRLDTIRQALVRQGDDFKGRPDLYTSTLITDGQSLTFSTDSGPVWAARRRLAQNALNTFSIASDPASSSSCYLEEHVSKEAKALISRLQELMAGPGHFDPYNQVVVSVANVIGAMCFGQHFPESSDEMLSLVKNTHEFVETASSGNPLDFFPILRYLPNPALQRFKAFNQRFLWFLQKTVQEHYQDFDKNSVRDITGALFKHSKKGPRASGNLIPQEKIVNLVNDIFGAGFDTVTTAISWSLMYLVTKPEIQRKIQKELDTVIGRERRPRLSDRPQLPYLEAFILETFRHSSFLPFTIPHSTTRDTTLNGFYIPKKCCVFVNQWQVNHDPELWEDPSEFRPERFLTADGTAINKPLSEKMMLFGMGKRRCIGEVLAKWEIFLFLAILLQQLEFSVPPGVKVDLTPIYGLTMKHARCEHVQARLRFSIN

[2] = Plasma concentration in C57Bl6 mouse at 10 mg/kg, ip after 6 hrs; assay type: ADME, organism-based; parameters: dose 10 mg/kg, route intraperitoneal
Cytochrome P450 2D6 = Cytochrome P450 2D6 (Homo sapiens, UniProt P10635); assay: Inhibition of CYP2D6 (unknown origin) at 10 uM; assay type: ADME
Chain of Cytochrome P450 2D6 (P10635 whole entry): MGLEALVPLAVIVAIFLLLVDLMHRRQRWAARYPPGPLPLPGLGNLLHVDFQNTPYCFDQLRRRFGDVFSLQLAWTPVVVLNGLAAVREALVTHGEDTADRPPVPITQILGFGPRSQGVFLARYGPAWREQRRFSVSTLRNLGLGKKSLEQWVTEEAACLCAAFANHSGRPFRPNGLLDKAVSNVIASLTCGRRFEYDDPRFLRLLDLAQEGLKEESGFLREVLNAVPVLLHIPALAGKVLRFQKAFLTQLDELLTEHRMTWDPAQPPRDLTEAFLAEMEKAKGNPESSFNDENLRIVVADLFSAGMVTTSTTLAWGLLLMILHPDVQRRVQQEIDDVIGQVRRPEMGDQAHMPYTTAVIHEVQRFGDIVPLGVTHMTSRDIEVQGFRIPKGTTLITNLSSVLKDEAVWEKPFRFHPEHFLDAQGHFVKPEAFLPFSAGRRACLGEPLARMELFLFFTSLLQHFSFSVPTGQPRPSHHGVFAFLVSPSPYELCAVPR

[3] = target: T2, Oxysterols receptor LXR-alpha (Homo sapiens) (UniProt Q13133); assay: Modulation of LXR-alpha (unknown origin)
T2 sequence (whole entry): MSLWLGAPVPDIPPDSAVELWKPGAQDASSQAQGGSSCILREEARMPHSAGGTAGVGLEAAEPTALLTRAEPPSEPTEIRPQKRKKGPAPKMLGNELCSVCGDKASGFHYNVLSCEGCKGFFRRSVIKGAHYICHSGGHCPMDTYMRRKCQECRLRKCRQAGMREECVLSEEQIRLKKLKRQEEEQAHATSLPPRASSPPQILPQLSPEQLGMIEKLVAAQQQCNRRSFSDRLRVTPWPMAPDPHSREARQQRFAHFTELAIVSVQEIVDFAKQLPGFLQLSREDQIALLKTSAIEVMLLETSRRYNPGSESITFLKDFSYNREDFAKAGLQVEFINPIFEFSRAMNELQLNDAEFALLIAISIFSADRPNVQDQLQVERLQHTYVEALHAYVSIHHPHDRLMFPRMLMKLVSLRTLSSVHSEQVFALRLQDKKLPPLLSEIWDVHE

Cytochrome P450 3A4 = Cytochrome P450 3A4 (Homo sapiens, UniProt P08684); assay: Inhibition of CYP3A4 (unknown origin) at 10 uM; assay type: ADME
Chain of Cytochrome P450 3A4 (P08684 whole entry): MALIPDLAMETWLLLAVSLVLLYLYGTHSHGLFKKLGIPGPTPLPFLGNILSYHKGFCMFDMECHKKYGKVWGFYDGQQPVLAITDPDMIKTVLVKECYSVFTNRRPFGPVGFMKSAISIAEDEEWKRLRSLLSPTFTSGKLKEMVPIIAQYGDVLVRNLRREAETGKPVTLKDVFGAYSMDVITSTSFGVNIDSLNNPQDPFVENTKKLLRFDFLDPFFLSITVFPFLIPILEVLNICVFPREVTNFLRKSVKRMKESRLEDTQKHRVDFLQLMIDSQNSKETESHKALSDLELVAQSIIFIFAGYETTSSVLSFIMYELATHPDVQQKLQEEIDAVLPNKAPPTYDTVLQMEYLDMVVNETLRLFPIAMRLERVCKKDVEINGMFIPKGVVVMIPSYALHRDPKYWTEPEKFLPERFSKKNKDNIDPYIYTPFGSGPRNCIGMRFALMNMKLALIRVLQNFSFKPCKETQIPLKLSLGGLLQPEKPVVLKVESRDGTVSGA

[4] = target: T3, Bile acid receptor (Homo sapiens) (UniProt Q96RI1); assay: Modulation of FXR (unknown origin)
T3 sequence (whole entry): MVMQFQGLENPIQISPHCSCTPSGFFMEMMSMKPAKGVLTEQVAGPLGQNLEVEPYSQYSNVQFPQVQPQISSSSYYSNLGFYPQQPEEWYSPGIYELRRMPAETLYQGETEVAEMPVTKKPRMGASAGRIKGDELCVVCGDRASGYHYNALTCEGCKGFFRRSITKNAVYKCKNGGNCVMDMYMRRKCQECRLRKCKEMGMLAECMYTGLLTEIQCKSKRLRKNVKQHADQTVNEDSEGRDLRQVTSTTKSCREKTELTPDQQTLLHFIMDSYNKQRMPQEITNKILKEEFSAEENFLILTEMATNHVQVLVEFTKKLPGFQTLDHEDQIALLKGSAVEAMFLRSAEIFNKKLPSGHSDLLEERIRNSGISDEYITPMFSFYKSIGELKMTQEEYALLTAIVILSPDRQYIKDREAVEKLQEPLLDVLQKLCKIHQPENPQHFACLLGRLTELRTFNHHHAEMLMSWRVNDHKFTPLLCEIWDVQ

Brain = assay: Brain penetration in C57Bl6 mouse brain at 10 mg/kg, ip after 6 hrs; assay type: ADME, organism-based; parameters: dose 10 mg/kg, route intraperitoneal; settings: in vivo
[5] = Solubility of the compound in sodium citrate buffer at 100 uM at pH 5 after 20 hrs; assay type: physicochemical; settings: pH 5, 20 h
Summary of the method: (§1)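 100 µM compound solutions shaken at room temperature for 20 hr in PBS pH 7.4 or sodium citrate buffer pH 5.0; dissolved concentration reported in µM.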

[6] = Solubility of the compound in phosphate buffered saline at 100 uM at pH 7.4 after 20 hrs; assay type: physicochemical; settings: buffer, pH 7.4, 20 h; summary of the method: as §1
Cytochrome P450 2C9 = Cytochrome P450 2C9 (Homo sapiens, UniProt P11712); assay: Inhibition of CYP2C9 (unknown origin) at 10 uM; assay type: ADME
Chain of Cytochrome P450 2C9 (P11712 whole entry): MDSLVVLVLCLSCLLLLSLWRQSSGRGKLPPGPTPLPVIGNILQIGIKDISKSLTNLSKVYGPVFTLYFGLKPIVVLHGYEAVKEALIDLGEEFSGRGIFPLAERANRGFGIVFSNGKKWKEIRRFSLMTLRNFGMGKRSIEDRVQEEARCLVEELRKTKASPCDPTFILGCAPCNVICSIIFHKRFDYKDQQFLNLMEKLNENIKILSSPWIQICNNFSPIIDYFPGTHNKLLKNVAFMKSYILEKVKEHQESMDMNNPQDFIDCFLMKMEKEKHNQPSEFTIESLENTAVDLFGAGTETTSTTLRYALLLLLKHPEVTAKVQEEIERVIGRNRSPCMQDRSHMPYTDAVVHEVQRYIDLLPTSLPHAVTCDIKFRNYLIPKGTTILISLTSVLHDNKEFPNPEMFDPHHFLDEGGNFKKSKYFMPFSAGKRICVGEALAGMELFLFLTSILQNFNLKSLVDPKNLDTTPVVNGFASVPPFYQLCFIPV

[7] = target: T4, Nuclear receptor ROR-gamma (Homo sapiens, UniProt P51449); assay: Displacement of [3H]-T0903017 from GST-tagged ROR-gamma (unknown origin) after 20 hrs
T4 sequence (P51449 whole entry): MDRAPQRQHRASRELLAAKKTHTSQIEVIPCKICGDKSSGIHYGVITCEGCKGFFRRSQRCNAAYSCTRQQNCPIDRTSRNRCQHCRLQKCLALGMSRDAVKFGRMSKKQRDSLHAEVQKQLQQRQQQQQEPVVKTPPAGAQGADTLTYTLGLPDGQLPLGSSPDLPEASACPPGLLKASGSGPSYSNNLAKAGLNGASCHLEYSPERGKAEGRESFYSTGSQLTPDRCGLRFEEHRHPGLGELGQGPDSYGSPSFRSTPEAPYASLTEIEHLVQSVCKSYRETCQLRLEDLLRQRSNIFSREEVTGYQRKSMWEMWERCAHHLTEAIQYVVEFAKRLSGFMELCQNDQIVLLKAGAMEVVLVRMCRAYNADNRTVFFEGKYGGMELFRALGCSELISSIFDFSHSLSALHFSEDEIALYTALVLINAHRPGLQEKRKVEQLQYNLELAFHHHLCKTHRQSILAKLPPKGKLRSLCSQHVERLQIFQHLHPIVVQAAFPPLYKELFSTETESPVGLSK

Row | SMILES | inhibition (INH) (Cytochrome P450 1A2) [%] | inhibition (INH) (Cytochrome P450 2D6) [%] | inhibition (INH) (Cytochrome P450 3A4) [%] | solubility [5] [µM] | solubility [6] [µM] | inhibition (INH) (Cytochrome P450 2C9) [%] | IC50 [7] | other results
1 | COc1cc(O)c(C(CC(=O)N2CC(C)CC(C)C2)c2ccc3c(c2)OCO3)c(OC)c1 (stereo not drawn) | 3 | 15 | 97 | 15.2 (≈ 6.71 µg/mL) | 15.6 (≈ 6.89 µg/mL) | 92 | – | concentration at 6 h [1]: 780 nM; concentration at 6 h [2]: 300 nM; Activity [3]: inactive; Activity [4]: inactive; Drug uptake (Brain): 260%
2 | COc1cc(O)c(C(CC(=O)N2CC(C)CC(C)C2)c2ccccc2OC)c(OC)c1 (stereo not drawn) | -22 | -11 | 70 | 6 (≈ 2.57 µg/mL) | 12.7 (≈ 5.43 µg/mL) | 53 | – | –
3 | COc1ccc(C(CC(=O)N2CC(C)CC(C)C2)c2c(O)cc(OC)cc2OC)cc1 (stereo not drawn) | 4 | -7 | 75 | 19.5 (≈ 8.34 µg/mL) | 18 (≈ 7.7 µg/mL) | 65 | – | –
4 | COc1ccc(C(CC(=O)N2CCCC2)c2c(O)cc(OC)cc2OC)cc1 (stereo not drawn) | – | – | – | – | – | – | Not Active | –
5 | COc1ccc(C(CC(=O)NCc2ccccc2)c2c(O)cc(OC)cc2OC)cc1 (stereo not drawn) | – | – | – | – | – | – | Not Active | –
6 | COc1ccc(C(CC(=O)N2CCOCC2)c2c(O)cc(OC)cc2OC)cc1 (stereo not drawn) | – | – | – | – | – | – | Not Active | –
7 | COc1ccc(C(CC(=O)NC2CCCC2)c2c(O)cc(OC)cc2OC)cc1 (stereo not drawn) | – | – | – | – | – | – | Not Active | –
8 | COc1ccc(C(CC(=O)N2CCCCC2)c2c(O)cc(OC)cc2OC)cc1 (stereo not drawn) | – | – | – | – | – | – | Not Active | –
